Reference: ChEMBL document CHEMBL1126145, “Phenyl-substituted analogues of oxotremorine as muscarinic antagonists” (J Med Chem, 1992)

Experiments:
[1] = molecular target: Muscarinic acetylcholine receptor; experiment: Determination of dissociation constant from antimuscarinic activity on isolated guinea pig ileum.; assay type: tissue-based, Cavia porcellus
Mus musculus = organism: Mus musculus; experiment: Antimuscarinic activity on the intact mice.(Dose required to double the dose of oxotremorine inducing a predetermined tremor intensity.); assay type: functional
In short: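 Male Swiss-Webster mice (24-32 g). Antagonist given i.p. at 200 µmol/kg to groups of ≥6 mice; 6 untreated controls. 20 min later, the i.v. oxotremorine ED50 was estimated by the up-and-down method, with intermittent spontaneous (grade 2) tremor as endpoint. Active compounds were tested at two further doses. The dose doubling the oxotremorine ED50 was found by linear regression of ED50 vs antagonist dose (including zero).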

[2] = molecular target: Muscarinic acetylcholine receptor; experiment: Inhibition of [3H]N-methylscopolamine binding to muscarinic acetylcholine receptor of rat cerebral cortex.; assay type: tissue-based
In short: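 Male Sprague-Dawley rat (200-300 g) cortex homogenized in 50 mM Na-K phosphate pH 7.4, spun 30000g, resuspended at 10 mg wet tissue/mL. Incubated with (-)-[3H]NMS 0.3 nM plus competitor for 30 min at 30 °C; filtration assay. IC50 from one-site nonlinear fit, converted to Ki by Cheng-Prusoff. Three experiments, each in triplicate.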

SMILES	Kd [1] [nM]	Ki [2] [nM]	Tremorolytic dose (Mus musculus) [µM/kg]
CC(=O)N(C)C(C)C#CCN1CCCC1 (stereo unspecified)	–	–	0.6
CC(=O)N(CC#CCN1CCCC1)Cc1ccccc1	5890	1290	154
CC(C#CCN1CCCC1)N1C(=O)CCC1=O (stereo unspecified)	–	–	1.2
CC1CCC(=O)N1CC#CCN1CCCC1 (stereo unspecified)	–	–	0.4
CC(C#CCN1CCCC1)N1CCCC1=O (stereo unspecified)	91	–	0.5
CN(CC#CCN1CCCC1)C(=O)Cc1ccccc1	20500	5200	>200
CN(C(=O)C(F)(F)F)C(C#CCN1CCCC1)c1ccccc1 (stereo unspecified)	500	230	26.5
CN1[C@@H]2CC[C@H]1C[C@@H](OC(=O)C(CO)c1ccccc1)C2 (stereo partly specified) [ATROPINE]	–	–	0.9

Now from value to molecule, other results behind:

Kd [1] [nM]	Ki [2] [nM]	SMILES	Tremorolytic dose (Mus musculus) [µM/kg]
620	310	CC(=O)N(C)C(C#CCN1CCCC1)c1ccccc1 (stereo unspecified)	17.4
200	110	O=C1CCCN1C(C#CCN1CCCC1)c1ccccc1 (stereo unspecified)	8.93
11210	6910	O=C1C(c2ccccc2)CCN1CC#CCN1CCCC1 (stereo unspecified)	>200
850	540	O=C1CCC(c2ccccc2)N1CC#CCN1CCCC1 (stereo unspecified)	55.6
15220	5770	O=C1CC(c2ccccc2)CN1CC#CCN1CCCC1 (stereo unspecified)	>200
8100	2400	O=C1CCCN1CC#CCN1CCC(c2ccccc2)C1 (stereo unspecified)	122
100	120	O=C1CCC(=O)N1C(C#CCN1CCCC1)c1ccccc1 (stereo unspecified)	7.29
